# Source: paper PMC7424198 (iScience, 2020)
# Assay: Thermal unfolding monitored by CD spectroscopy
# Assay type: physicochemical
# Conditions: 20 μM protein, 10 mM phosphate buffer pH 7.4, 2 °C intervals, 20 to 90 °C
# Summary of the method: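 TM read as the transition point from the first derivative of the CD thermal unfolding curve. Reversibility was checked by comparing spectra recorded before and after heating. The 202 nm signal was followed during denaturation to look for an isodichroic point, which would indicate a two-state helix–unfolded transition. Spectra were recorded on 20 μM protein in 10 mM phosphate buffer.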
substance,measurement,value
aureocin A53,transition midpoint (TM) of thermal unfolding,~54 °C
